Data on 14 compounds can be found in PMC3983365 (Journal of medicinal chemistry, 2014).

One may read the Kd as the free concentration of one partner at which half of the binding sites on the other are occupied at equilibrium, for simple one-to-one binding.

One data set has as its target Hsp90. The data set can be described thus: Hsp90 binding assay. The following applies: read-out: Hsp90 binding; binding to SKBr3 cell extracts; competition with GM-Cy3B.
The target in a further data set is Hsp70. The following applies: read-out: Kd for Hsp70; cited from earlier work.
A further data set has as its target c-Met (Homo sapiens, UniProt P08581). In words: scanMAX kinase screen, c-Met. In kind it is binding. Conditions: at 10 μM. The essentials:
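Kinase-tagged T7 phage (BL21-derived E. coli host) or HEK-293-made DNA-tagged kinase competed against an immobilised active-site ligand on streptavidin magnetic beads, with test compound at 10 μM (from 40× DMSO stock). Run in SeaBlock/PBS/Tween/DTT binding buffer for 1 h at room temperature. Beads then washed and eluted with 0.5 μM non-biotinylated ligand; kinase in eluate quantified by qPCR.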

The subject of the next data set is PARP. The data set can be described thus: PARP cleavage by Western blot in SKBr3. The format is cell-based. The following applies: Homo sapiens, SK-BR-3, read-out: cPARP (PARP cleavage). The method, boiled down:
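SK-BR-3 cells grown in DME/F12 with 10% FBS, 1% L-glutamine and penicillin/streptomycin to 60–70% confluence, then exposed to test compound or DMSO vehicle. Lysed in 50 mM Tris pH 7.4, 150 mM NaCl, 1% NP-40; protein by BCA. 10–50 μg lysate run on SDS–PAGE, blotted to nitrocellulose, probed with rabbit anti-PARP p85 fragment (1:500), then peroxidase secondary (1:3000).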
On the technique in general: Immunoblotting shows a protein as a band on a membrane.

Another data set deals with scanMAX 402 kinase panel. In words: scanMAX kinase screen. In kind it is binding. The following applies: at 10 μM. The essentials: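 Competition binding: DNA-tagged kinases (T7 phage in BL21-derived E. coli lysates, or HEK-293-expressed) mixed with biotinylated-ligand streptavidin magnetic beads and test compound (10 μM; 40× DMSO stocks) in SeaBlock/0.17× PBS/Tween 20/6 mM DTT, 1 h RT. Beads washed, eluted 30 min with 0.5 μM free ligand; bound kinase by qPCR. S-score: kinases bound divided by distinct non-mutant kinases tested.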

The next data set in a line: Aqueous solubility. The format is physicochemical.
The nature of data set [1]: LC/MS–MS analyses of cellular extracts. In kind it is in vitro ADME. The following applies: after 10 min of incubation; data not shown.

Chain of c-Met (P08581 25-1390): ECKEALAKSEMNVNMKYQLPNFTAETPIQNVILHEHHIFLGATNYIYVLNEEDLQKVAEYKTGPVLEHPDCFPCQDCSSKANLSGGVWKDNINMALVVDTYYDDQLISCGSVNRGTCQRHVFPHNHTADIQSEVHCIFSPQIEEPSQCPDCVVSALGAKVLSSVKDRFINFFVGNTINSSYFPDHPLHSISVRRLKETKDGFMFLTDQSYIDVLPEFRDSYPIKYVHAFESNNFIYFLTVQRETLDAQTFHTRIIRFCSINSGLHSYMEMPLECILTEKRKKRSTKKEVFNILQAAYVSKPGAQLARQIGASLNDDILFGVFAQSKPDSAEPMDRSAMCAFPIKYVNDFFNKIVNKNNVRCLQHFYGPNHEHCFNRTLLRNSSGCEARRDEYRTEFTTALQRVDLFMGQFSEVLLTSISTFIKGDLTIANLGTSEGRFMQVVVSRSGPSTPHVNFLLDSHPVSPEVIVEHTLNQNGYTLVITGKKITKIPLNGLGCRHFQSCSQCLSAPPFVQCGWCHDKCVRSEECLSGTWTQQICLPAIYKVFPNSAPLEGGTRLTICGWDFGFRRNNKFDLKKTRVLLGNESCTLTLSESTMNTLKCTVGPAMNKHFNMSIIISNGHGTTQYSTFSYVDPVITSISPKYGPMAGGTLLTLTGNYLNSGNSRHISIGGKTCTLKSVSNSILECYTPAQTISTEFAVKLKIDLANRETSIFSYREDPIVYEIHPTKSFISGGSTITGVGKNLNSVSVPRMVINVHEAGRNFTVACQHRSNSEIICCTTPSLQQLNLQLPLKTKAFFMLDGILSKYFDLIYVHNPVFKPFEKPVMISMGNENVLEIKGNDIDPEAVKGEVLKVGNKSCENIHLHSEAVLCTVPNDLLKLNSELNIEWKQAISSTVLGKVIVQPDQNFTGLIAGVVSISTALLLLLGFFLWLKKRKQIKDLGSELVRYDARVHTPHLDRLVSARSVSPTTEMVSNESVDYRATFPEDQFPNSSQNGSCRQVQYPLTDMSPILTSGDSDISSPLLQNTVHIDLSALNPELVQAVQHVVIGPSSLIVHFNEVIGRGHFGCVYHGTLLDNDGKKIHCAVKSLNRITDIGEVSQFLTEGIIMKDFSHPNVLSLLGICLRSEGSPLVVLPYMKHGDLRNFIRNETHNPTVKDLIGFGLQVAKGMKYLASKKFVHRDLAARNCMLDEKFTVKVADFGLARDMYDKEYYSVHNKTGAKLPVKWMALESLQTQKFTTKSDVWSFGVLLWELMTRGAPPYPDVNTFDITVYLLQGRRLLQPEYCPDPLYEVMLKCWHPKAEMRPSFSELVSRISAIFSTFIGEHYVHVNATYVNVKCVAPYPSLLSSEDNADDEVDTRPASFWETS

As to `C=CC(=O)Nc1cc(N)nc(Sc2c(OC)nc(N)nc2OC)n1` [compound 31, N-(6-Amino-2-((2-amino-4,6-dimethoxypyrimidin-5-yl)thio)-pyrimidin-4-yl)acrylamide], the IC50 at Hsp90 is over 500 µM.

As for `C=C(C)C(=O)Nc1ccnc(Sc2c(C)nc(N3CCN(C)CC3)nc2C)n1` [42c, N-(2-((4,6-Dimethyl-2-(4-methylpiperazin-1-yl)pyrimidin-5-yl)-thio)pyrimidin-4-yl)methacrylamide], on Hsp90, the IC50 is over 500 µM.

For `N#Cc1ccc(COC[C@H]2O[C@@H](n3c(NCc4ccc(Cl)c(Cl)c4)nc4c(N)ncnc43)[C@H](O)[C@@H]2O)cc1` [compound 7, reference compound], the Kd on Hsp70 is 0.3 µM.

As to `C=CC(=O)Nc1cc(N)nc(Sc2c(OC)nc(N3CCN(C)CC3)nc2OC)n1` [17a, N-(6-Amino-2-((4,6-dimethoxy-2-(4-methylpiperazin-1-yl)-pyrimidin-5-yl)thio)pyrimidin-4-yl)acrylamide], the IC50 at Hsp90 is over 500 µM. The “kinase hit in scanMAX screen” value at c-Met was “potential low-affinity kinase hit”. For the same compound, the EC50 with PARP worked out at 2 µM. Further, the “activity against the scanMAX 402 kinase panel” value in the data set on scanMAX 402 kinase panel was “inert”.

Take `C=CC(=O)Nc1cccc(Sc2c(OC)nc(N3CCOCC3)nc2OC)c1` [compound 37, N-(3-((4,6-Dimethoxy-2-morpholinopyrimidin-5-yl)thio)phenyl)-acrylamide]: at Hsp90, the IC50 is over 500 µM.

`C=CC(=O)Nc1cc(N)nc(Sc2c(OC)nc(N3CCN(C)CC3)nc2OCCOCCOCCOCCO)n1` [45a]: the IC50 on Hsp90 was over 500 µM.

For the compound `C=CC(=O)Nc1cc(N)nc(Sc2c(OCC)nc(N3CCCCC3)nc2OCC)n1` [20c, N-(6-Amino-2-((4,6-diethoxy-2-(piperidin-1-yl)pyrimidin-5-yl)-thio)pyrimidin-4-yl)acrylamide], the IC50 at Hsp90 was over 500 µM.

Regarding `C=CC(=O)Nc1ccnc(Sc2c(OC)nc(N3CCCC3)nc2OC)n1` [27d, N-(2-((4,6-Dimethoxy-2-(pyrrolidin-1-yl)pyrimidin-5-yl)thio)-pyrimidin-4-yl)acrylamide], the IC50 on Hsp90 is over 500 µM. Further, the aqueous solubility entry in “Aqueous solubility” is reported as “poor aqueous solubility”.

For the compound `C=CC(=O)Nc1cc(N)nc(Sc2c(OCC)nc(N3CCN(C)CC3)nc2OCC)n1` [20a, N-(6-Amino-2-((4,6-diethoxy-2-(4-methylpiperazin-1-yl)-pyrimidin-5-yl)thio)pyrimidin-4-yl)acrylamide], the IC50 at Hsp90 was over 500 µM.

`Nc1ncnc2c1ncn2[C@@H]1O[C@H](COP(=O)(O)OP(=O)(O)O)[C@@H](O)[C@H]1O` [ADP]: the Kd on Hsp70 was 0.11 to 0.5 µM.

Turning to `O=c1c(O)c(-c2cc(O)c(O)c(O)c2)oc2cc(O)cc(O)c12` [compound 4, myricetin, reference compound], in data set [1], the “stability in the cells (agent detected in cellular extracts)” value is reported as “virtually undetectable”. For the same compound, in the data set with PARP, the EC50 is over 100 µM.

As to `C=CC(=O)Nc1ccnc(Sc2c(C)nc(N3CCN(C)CC3)nc2C)n1` [42a, N-(2-((4,6-Dimethyl-2-(4-methylpiperazin-1-yl)pyrimidin-5-yl)-thio)pyrimidin-4-yl)acrylamide], the IC50 at Hsp90 is over 500 µM. In the data set on PARP, the EC50 came out at 5 µM.

Consider `C=CC(=O)Nc1ccnc(Sc2c(OC)nc(N3CCN(C)CC3)nc2OC)n1` [27a, N-(2-((4,6-Dimethoxy-2-(4-methylpiperazin-1-yl)pyrimidin-5-yl)-thio)pyrimidin-4-yl)acrylamide], for which the IC50 on Hsp90 is over 500 µM.

As for `C=CC(=O)Nc1cc(N)nc(Sc2c(OC)nc(N3CCN(CCOCCOCCOCCO)CC3)nc2OC)n1` [44a], the IC50 at Hsp90 was over 500 µM.
